Experimental data taken from paper PMC9933479 (ACS Omega, 2023).

Key:
Test in all cases: MTT assay, cytotoxicity/growth inhibition
A549 (lung carcinoma) = format: cell-based, human; settings: for IC50 / inhibition at 20 µM: Homo sapiens; for IC50: A549; for inhibition at 20 µM: A549, 48 h, read-out: Cytotoxic Activity (% Growth Inhibition), A549, 20 μM concentration, MTT, 48 h; for Cytotoxic Activity (% Growth Inhibition): A549, 20 μM concentration, MTT, 48 h, 20 µM
Method in brief: (§1)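 Cells were grown in RPMI (A549, HCT-116, PC-3) or DMEM (MCF-7) with 10% FBS at 37 °C and 5% CO2. Seeding per well was […] and PC-3 8 × 10^4 cells. […] MTT 250 μg/mL, 4 h; DMSO; A570; triplicate; mean ± SE.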

[1] = system: PC-3 (prostate carcinoma); format: cell-based; settings: Homo sapiens; for inhibition at 20 µM: 48 h, read-out: Cytotoxic Activity (% Growth Inhibition)
Method in brief: as §1

MCF-7 (breast carcinoma) = format: cell-based; settings: Homo sapiens; for IC50: MCF7; for inhibition at 20 µM: MCF7, 48 h, read-out: Cytotoxic Activity (% Growth Inhibition)
Method in brief: as §1

[2] = system: HCT-116 (colon carcinoma); format: cell-based; settings: Homo sapiens; for IC50: HCT-116; for inhibition at 20 µM: HCT-116, 48 h, read-out: Cytotoxic Activity (% Growth Inhibition)
Method in brief: as §1

Compound	IC50 (A549 (lung carcinoma)) [µM]	inhibition at 20 µM (A549 (lung carcinoma)) [%]	IC50 [1] [µM]	inhibition at 20 µM [1] [%]	IC50 (MCF-7 (breast carcinoma)) [µM]	inhibition at 20 µM (MCF-7 (breast carcinoma)) [%]	IC50 [2] [µM]	inhibition at 20 µM [2] [%]	Cytotoxic Activity (% Growth Inhibition) (A549 (lung carcinoma)) [%]	potency relative to andrographolide (times / fold more potent) (A549 (lung carcinoma); A549, ratio of IC50 values)
COc1cc(OC)cc(C(=O)OCC2=CCC3[C@](C)(CO)[C@H](O)CC[C@@]3(C)[C@@H]2/C=C/C2=CCOC2=O)c1 (stereo partly drawn) [Compound 9j, ((1S,5R,6R,8aR)-6-Hydroxy-5-(hydroxymethyl)-5,8a-dimethyl-1-((E)-2-(2-oxo-2,5 dihydrofuran-3-yl)vinyl)-1,4,4a,5,6,7,8,8a-octahydronaphthalen-2-yl)methyl 3,5-Dimethoxybenzoate]	> 20	8.7 ± 0.45	6.1	70 ± 0.82	16.6	51 ± 0.49	> 20	23.9 ± 0.49		
CCCCCCCCCCCC(=O)OCC1=CCC2[C@](C)(CO)[C@H](O)CC[C@@]2(C)[C@@H]1/C=C/C1=CCOC1=O (stereo partly drawn) [Compound 9y, ((1S,5R,6R,8aR)-6-Hydroxy-5-(hydroxymethyl)-5,8a-dimethyl-1-((E)-2-(2-oxo-2,5-dihydrofuran-3-yl)vinyl)-1,4,4a,5,6,7,8,8a-octahydronaphthalen-2-yl)methyl Dodecanoate]		1.6 ± 0.98		66 ± 0.47		38 ± 0.18		4.6 ± 0.44		
C[C@@]12COC(c3ccccc3)O[C@@H]1CC[C@]1(C)C2CC=C(COC(=O)c2cccc(C(F)(F)F)c2)[C@H]1/C=C/C1=CCOC1=O (stereo partly drawn) [Compound 8h, ((4aR,6aR,7S,10bR)-6a,10b-Dimethyl-7-((E)-2-(2-oxo-2,5-dihydrofuran-3-yl)vinyl)-3-phenyl-4a,5,6,6a,7,10,10a,10b-octahydro-1H-naphtho[2,1-d][1,3]dioxin-8-yl)methyl 3-(Trifluoromethyl)benzoate]		69		54 ± 0.62		0		4.8 ± 0.02	69.48 ± 0.42	
C[C@@]12COC(c3ccccc3)O[C@@H]1CC[C@]1(C)C2CC=C(COC(=O)c2cccc(F)c2)[C@H]1/C=C/C1=CCOC1=O (stereo partly drawn) [Compound 8c, ((4aR,6aR,7S,10bR)-6a,10b-Dimethyl-7-((E)-2-(2-oxo-2,5-dihydrofuran-3-yl)vinyl)-3-phenyl-4a,5,6,6a,7,10,10a,10b-octahydro-1H-naphtho[2,1-d][1,3]dioxin-8-yl)methyl 3-Fluorobenzoate]		41.7 ± 0.45		0		2.06 ± 0.04		19.3 ± 0.37		
C[C@@]12COC(c3ccccc3)O[C@@H]1CC[C@]1(C)C2CC=C(COC(=O)Cc2ccc(I)cc2)[C@H]1/C=C/C1=CCOC1=O (stereo partly drawn) [Compound 8r, ((4aR,6aR,7S,10bR)-6a,10b-Dimethyl-7-((E)-2-(2-oxo-2,5-dihydrofuran-3-yl)vinyl)-3-phenyl-4a,5,6,6a,7,10,10a,10b-octahydro-1H-naphtho[2,1-d][1,3]dioxin-8-yl)methyl 2-(4-Iodophenyl)acetate]	> 20	2.9 ± 0.69	5.8	77 ± 0.48	> 20	42 ± 0.69	> 20	22.1 ± 0.58		
COc1cc(OC)cc(C(=O)OCC2=CCC3[C@]4(C)COC(c5ccccc5)O[C@@H]4CC[C@@]3(C)[C@@H]2/C=C/C2=CCOC2=O)c1 (stereo partly drawn) [Compound 8j, ((4aR,6aR,7S,10bR)-6a,10b-Dimethyl-7-((E)-2-(2-oxo-2,5-dihydrofuran-3-yl)vinyl)-3-phenyl-4a,5,6,6a,7,10,10a,10b-octahydro-1H-naphtho[2,1-d][1,3]dioxin-8-yl)methyl 3,5-Dimethoxybenzoate]		< 52		55.8 ± 0.49		48 ± 0.91		47.2 ± 0.75	51 ± 0.48	
C[C@@]12COC(c3ccccc3)O[C@@H]1CC[C@]1(C)C2CC=C(COC(=O)c2ccoc2)[C@H]1/C=C/C1=CCOC1=O (stereo partly drawn) [Compound 8g, ((4aR,6aR,7S,10bR)-6a,10b-Dimethyl-7-((E)-2-(2-oxo-2,5-dihydrofuran-3-yl)vinyl)-3-phenyl-4a,5,6,6a,7,10,10a,10b-octahydro-1H-naphtho[2,1-d][1,3]dioxin-8-yl)methyl Furan-3-carboxylate]		40.95 ± 0.39		25 ± 0.58		0		0		
C[C@]1(CO)C2CC=C(COC(=O)c3cccc(I)c3)[C@@H](/C=C/C3=CCOC3=O)[C@]2(C)CC[C@H]1O (stereo partly drawn) [Compound 9f, ((1S,5R,6R,8aR)-6-Hydroxy-5-(hydroxymethyl)-5,8a-dimethyl-1-((E)-2-(2-oxo-2,5-dihydrofuran-3-yl)vinyl)-1,4,4a,5,6,7,8,8a-octahydronaphthalen-2-yl)methyl 3-Iodobenzoate]		58 ± 0.15		49 ± 1		21.75 ± 0.06		0		
C[C@]1(CO)C2CC=C(COC(=O)Cc3ccc(Cl)c(Cl)c3)[C@@H](/C=C/C3=CCOC3=O)[C@]2(C)CC[C@H]1O (stereo partly drawn) [Compound 9v, ((1S,5R,6R,8aR)-6-Hydroxy-5-(hydroxymethyl)-5,8a-dimethyl-1-((E)-2-(2-oxo-2,5-dihydrofuran-3-yl)vinyl)-1,4,4a,5,6,7,8,8a-octahydronaphthalen-2-yl)methyl 2-(3,4-Dichlorophenyl)acetate]	7.5	72	> 20	26.5 ± 0.54	> 20	29 ± 0.78	> 20	5.7 ± 6.1	72.7 ± 0.54	
COc1cc(CC(=O)OCC2=CCC3[C@]4(C)COC(c5ccccc5)O[C@@H]4CC[C@@]3(C)[C@@H]2/C=C/C2=CCOC2=O)cc(OC)c1OC (stereo partly drawn) [Compound 8u, ((4aR,6aR,7S,10bR)-6a,10b-Dimethyl-7-((E)-2-(2-oxo-2,5-dihydrofuran-3-yl)vinyl)-3-phenyl-4a,5,6,6a,7,10,10a,10b-octahydro-1H-naphtho[2,1-d][1,3]dioxin-8-yl)methyl 2-(3,4,5-Trimethoxyphenyl)acetate]	5.4	72 ± 0.54	9	70.9 ± 0.41	> 20	43 ± 0.28	> 20	10.9 ± 0.99		about 4
C[C@]1(CO)C2CC=C(COC(=O)c3ccccc3C(F)(F)F)[C@@H](/C=C/C3=CCOC3=O)[C@]2(C)CC[C@H]1O (stereo partly drawn) [Compound 9n, ((1S,5R,6R,8aR)-6-Hydroxy-5-(hydroxymethyl)-5,8a-dimethyl-1-((E)-2-(2-oxo-2,5-dihydrofuran-3-yl)vinyl)-1,4,4a,5,6,7,8,8a-octahydronaphthalen-2-yl)methyl 2-(Trifluoromethyl)benzoate]	> 20	5.6 ± 0.14	5.7	72.2 ± 0.41	> 20	18 ± 0.58	> 20	44.9 ± 0.78		
C[C@]1(CO)C2CC=C(COC(=O)c3cccc(F)c3)[C@@H](/C=C/C3=CCOC3=O)[C@]2(C)CC[C@H]1O (stereo partly drawn) [Compound 9c, ((1S,5R,6R,8aR)-6-Hydroxy-5-(hydroxymethyl)-5,8a-dimethyl-1-((E)-2-(2-oxo-2,5-dihydrofuran-3-yl)vinyl)-1,4,4a,5,6,7,8,8a-octahydronaphthalen-2-yl)methyl 3-Fluorobenzoate]		42.92 ± 0.27		0		1.54 ± 0.03		14.8 ± 0.17		
COc1cccc(C(=O)OCC2=CCC3[C@](C)(CO)[C@H](O)CC[C@@]3(C)[C@@H]2/C=C/C2=CCOC2=O)c1 (stereo partly drawn) [Compound 9b, ((1S,5R,6R,8aR)-6-Hydroxy-5-(hydroxymethyl)-5,8a-dimethyl-1-((E)-2-(2-oxo-2,5-dihydrofuran-3-yl)vinyl)-1,4,4a,5,6,7,8,8a-octahydronaphthalen-2-yl)methyl 3-Methoxybenzoate]		39.85 ± 0.26		7 ± 0.58		14.6 ± 0.09		0		
COc1cc(C(=O)OCC2=CCC3[C@]4(C)COC(c5ccccc5)O[C@@H]4CC[C@@]3(C)[C@@H]2/C=C/C2=CCOC2=O)cc(OC)c1OC (stereo partly drawn) [Compound 8k, ((4aR,6aR,7S,10bR)-6a,10b-Dimethyl-7-((E)-2-(2-oxo-2,5-dihydrofuran-3-yl)vinyl)-3-phenyl-4a,5,6,6a,7,10,10a,10b-octahydro-1H-naphtho[2,1-d][1,3]dioxin-8-yl)methyl 3,4,5-Trimethoxybenzoate]		20.4 ± 0.73		5.6 ± 0.59		46 ± 0.77		50 ± 0.62		
C[C@]1(CO)C2CC=C(COC(=O)Cc3ccc(F)cc3)[C@@H](/C=C/C3=CCOC3=O)[C@]2(C)CC[C@H]1O (stereo partly drawn) [Compound 9p, ((1S,5R,6R,8aR)-6-Hydroxy-5-(hydroxymethyl)-5,8a-dimethyl-1-((E)-2-(2-oxo-2,5-dihydrofuran-3-yl)vinyl)-1,4,4a,5,6,7,8,8a-octahydronaphthalen-2-yl)methyl 2-(4-Fluorophenyl)acetate]		32.6 ± 0.96		44 ± 0.89		12 ± 0.85		27.6 ± 0.31		
C[C@@]12COC(c3ccccc3)O[C@@H]1CC[C@]1(C)C2CC=C(COC(=O)c2cccc(Br)c2)[C@H]1/C=C/C1=CCOC1=O (stereo partly drawn) [Compound 8e, ((4aR,6aR,7S,10bR)-6a,10b-Dimethyl-7-((E)-2-(2-oxo-2,5-dihydrofuran-3-yl)vinyl)-3-phenyl-4a,5,6,6a,7,10,10a,10b-octahydro-1H-naphtho[2,1-d][1,3]dioxin-8-yl)methyl 3-Bromobenzoate]		31.59 ± 0.23		0		0		0		
